Activity calls are given as the source filed them. No cut-off for these calls is given here.
What was measured:
SK-BR-3 = experiment: Cytotoxicity against human SKBR3 cells after 72 hrs by MTT assay; format: functional, cell-based; settings: SK-BR-3, 72 h
In short: (§1)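 Cells seeded at 3000-6000 per well on day 0, according to cell line doubling time. Compound added in five 10-fold dilutions, 72-h incubation, then MTT colorimetric read-out. Absorbances converted to percentage growth by NCI formulae. IC50 obtained by linear regression between the concentrations bracketing PG 50; ">100" assigned when no concentration reaches it. Quadruplicate points, three independent experiments.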

WI-38 = experiment: Cytotoxicity against human WI38 cells after 72 hrs by MTT assay; format: cell-based; in short: as §1
SW-620 [1] = experiment: Cytotoxicity against human SW620 cells after 72 hrs by MTT assay; format: functional, cell-based; in short: as §1
MCF7 = experiment: Cytotoxicity against human MCF7 cells after 72 hrs by MTT assay; format: functional, cell-based; in short: as §1
MIA PaCa-2 = experiment: Cytotoxicity against human MIAPaCa2 cells after 72 hrs by MTT assay; format: functional, cell-based; in short: as §1
HeLa = experiment: Cytotoxicity against human HeLa cells after 72 hrs by MTT assay; format: functional, cell-based; in short: as §1
SW-620 [2] = experiment: Induction of cell cycle arrest in human SW620 cells assessed as subG1 phase cells at 5 uM after 24 hrs by PI-staining based flow cytometric analysis (reference value: 18.1 +/- 3.8%); format: functional
SW-620 [3] = experiment: Induction of cell cycle arrest in human SW620 cells assessed as S phase cells at 5 uM after 48 hrs by PI-staining based flow cytometric analysis (reference value: 41.6 +/- 0.3%); format: functional
SW-620 [4] = experiment: Induction of cell cycle arrest in human SW620 cells assessed as subG1 phase cells at 10 uM after 48 hrs by PI-staining based flow cytometric analysis (reference value: 5.8 +/- 0.3%); format: functional
SW-620 [5] = experiment: Induction of cell cycle arrest in human SW620 cells assessed as G1 phase cells at 10 uM after 24 hrs by PI-staining based flow cytometric analysis (reference value: 52.6 +/- 2.3%); format: functional
SW-620 [6] = experiment: Induction of cell cycle arrest in human SW620 cells assessed as G1 phase cells at 5 uM after 48 hrs by PI-staining based flow cytometric analysis (reference value: 49.9 +/- 1.4%); format: functional
SW-620 [7] = experiment: Induction of cell cycle arrest in human SW620 cells assessed as subG1 phase cells at 5 uM after 48 hrs by PI-staining based flow cytometric analysis (reference value: 5.8 +/- 0.3%); format: functional
SW-620 [8] = experiment: Induction of cell cycle arrest in human SW620 cells assessed as S phase cells at 5 uM after 24 hrs by PI-staining based flow cytometric analysis (reference value: 38.3 +/- 0.4%); format: functional
SW-620 [9] = experiment: Induction of cell cycle arrest in human SW620 cells assessed as S phase cells at 10 uM after 24 hrs by PI-staining based flow cytometric analysis (reference value: 38.3 +/- 0.4%); format: functional
SW-620 [10] = experiment: Induction of cell cycle arrest in human SW620 cells assessed as G1 phase cells at 5 uM after 24 hrs by PI-staining based flow cytometric analysis (reference value: 52.6 +/- 2.3%); format: functional
SW-620 [11] = experiment: Induction of cell cycle arrest in human SW620 cells assessed as G2/M phase cells at 5 uM after 48 hrs by PI-staining based flow cytometric analysis (reference value: 8.5 +/- 1.6%); format: functional
SW-620 [12] = experiment: Induction of cell cycle arrest in human SW620 cells assessed as G1 phase cells at 10 uM after 48 hrs by PI-staining based flow cytometric analysis (reference value: 49.9 +/- 1.4%); format: functional
SW-620 [13] = experiment: Induction of cell cycle arrest in human SW620 cells assessed as subG1 phase cells at 10 uM after 24 hrs by PI-staining based flow cytometric analysis (reference value: 18.1 +/- 3.8%); format: functional
SW-620 [14] = experiment: Induction of cell cycle arrest in human SW620 cells assessed as S phase cells at 10 uM after 48 hrs by PI-staining based flow cytometric analysis (reference value: 41.6 +/- 0.3%); format: functional
SW-620 [15] = experiment: Induction of cell cycle arrest in human SW620 cells assessed as G2/M phase cells at 10 uM after 24 hrs by PI-staining based flow cytometric analysis (reference value: 9.3 +/- 2.6%); format: functional
SW-620 [16] = experiment: Induction of cell cycle arrest in human SW620 cells assessed as G2/M phase cells at 10 uM after 48 hrs by PI-staining based flow cytometric analysis (reference value: 8.5 +/- 1.6%); format: functional
SW-620 [17] = experiment: Induction of apoptosis in human SW620 cells assessed as caspase9 activation at 10 uM after 24 to 48 hrs by caspase protease assay; format: functional, cell-based
In short: (§2)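 Compound at 5 µM on SK-BR-3 and 10 µM on SW620. Cells harvested after 24 and 48 h, washed in PBS, lysed 10 min on ice, centrifuged. Lysate diluted to 3 mg/mL protein and mixed with DTT-containing reaction buffer and caspase-3, -8 or -9 substrate. Incubated 90 min at 37 °C in the dark. Absorbance read at 405 nm, duplicates, compared with untreated control.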

SW-620 [18] = experiment: Induction of apoptosis in human SW620 cells assessed as caspase3 activation at 10 uM after 24 to 48 hrs by caspase protease assay; format: functional, cell-based; in short: as §2
SW-620 [19] = experiment: Induction of cell cycle arrest in human SW620 cells assessed as G2/M phase cells at 5 uM after 24 hrs by PI-staining based flow cytometric analysis (reference value: 9.3 +/- 2.6%); format: functional

Row | SMILES | IC50 (SK-BR-3) | IC50 (WI-38; Homo sapiens, WI-38, 72 h) | IC50 (SW-620 [1]; Homo sapiens, SW-620, 72 h) | IC50 (MCF7; Homo sapiens, MCF7, 72 h) | IC50 (MIA PaCa-2; Homo sapiens, MIA PaCa-2, 72 h) | IC50 (HeLa; Homo sapiens, HeLa, 72 h) | also measured
1 | O=C(Nc1nc2ccc(C3=NCCN3)cc2s1)c1cc2ccccc2o1 | > 100 µM | 59.2 µM | 56.4 µM | 50.9 µM | 97.1 µM | 59.8 µM | –
2 | N#Cc1ccc(NC(=O)c2cc3ccccc3o2)nc1 | > 100 µM | 52.4 µM | 69.2 µM | 5.3 µM | 44.7 µM | 23.9 µM | –
3 | O=C(Nc1nc2ccc([N+](=O)[O-])cc2[nH]1)c1cc2ccccc2o1 | > 100 µM | 8.6 µM | 6.9 µM | 5.2 µM | 9.3 µM | 9.2 µM | –
4 | CN(C)c1ccc(NC(=O)c2cc3ccccc3o2)cc1 [listing 1 of 2 here] | – | – | – | – | – | – | IC50 (WI-38; wi-38): > 100 µM; IC50 (SW-620 [1]; sw-620): 86 µM; IC50 (MCF7; mcf7): 35.6 µM; IC50 (MIA PaCa-2; mia paca-2): > 100 µM; IC50 (HeLa; hela): 83.7 µM
5 | CC(=O)Nc1ccc(NC(=O)c2cc3ccccc3o2)cc1 | > 100 µM | 71.2 µM | > 100 µM | 45.1 µM | > 100 µM | 77.3 µM | –
6 | N#Cc1ccc2nc(NC(=O)c3cc4ccccc4o3)sc2c1 | > 100 µM | 34.9 µM | > 100 µM | 21.5 µM | > 100 µM | 89.6 µM | –
7 | N#Cc1ccc(NC(=O)c2cc3ccccc3o2)cc1 | 34.2 µM | 7.9 µM | 7.4 µM | 7.6 µM | 27.1 µM | 7.6 µM | –
8 | CN(C)c1ccc(NC(=O)c2cc3ccccc3o2)cc1 [listing 2 of 2 here] | > 100 µM | 81.2 µM | 54.2 µM | – | – | 49.1 µM | IC50 (MCF7; mcf7): 8.5 µM; IC50 (MIA PaCa-2; mia paca-2): 49.6 µM
9 | CC(=O)Nc1ccc(NC(=O)c2cc3ccccc3o2)cn1 | 59.8 µM | 0.4 µM | 1.1 µM | 7.6 µM | 3.1 µM | 0.9 µM | Activity (SW-620 [2]): 18.1%; Activity (SW-620 [3]): 44.9%; Activity (SW-620 [4]): 4.3%; Activity (SW-620 [5]): 43.5%; Activity (SW-620 [6]): 43.9%; Activity (SW-620 [7]): 4.7%; Activity (SW-620 [8]): 42.6%; Activity (SW-620 [9]): 31.4%; Activity (SW-620 [10]): 46.8%; Activity (SW-620 [11]): 11.2%; Activity (SW-620 [12]): 45.2%; Activity (SW-620 [13]): 18.2%; Activity (SW-620 [14]): 45.4%; Activity (SW-620 [15]): 25.3%; Activity (SW-620 [16]): 9.5%; Activity (SW-620 [17]): Active; Activity (SW-620 [18]): Active; Activity (SW-620 [19]): 10.7%
10 | O=C(Nc1ccc([N+](=O)[O-])cn1)c1cc2ccccc2o1 | > 100 µM | 37.8 µM | 76.5 µM | 82.8 µM | 73.1 µM | 42.4 µM | –
11 | O=C(Nc1nc2ccc([N+](=O)[O-])cc2s1)c1cc2ccccc2o1 | > 100 µM | 72.9 µM | > 100 µM | 63.9 µM | > 100 µM | 17.5 µM | –
12 | N#Cc1ccc2nc(NC(=O)c3cc4ccccc4o3)[nH]c2c1 | > 100 µM | 9.1 µM | 9.2 µM | > 100 µM | > 100 µM | > 100 µM | –
13 | O=C(Nc1ccc([N+](=O)[O-])cc1)c1cc2ccccc2o1 | > 100 µM | 47.6 µM | 27.9 µM | 4.9 µM | 26.6 µM | 11.4 µM | –
14 | O=C(Nc1ccc(C2=NCCN2)cn1)c1cc2ccccc2o1 | > 100 µM | 68.7 µM | 67.1 µM | > 100 µM | > 100 µM | 71.9 µM | –

Reference: ChEMBL document CHEMBL2311305, “Antiproliferative potency of novel benzofuran-2-carboxamides on tumour cell lines: cell death mechanisms and determination of crystal structure” (Eur J Med Chem, 2013)
